Laboratory results published in ChEMBL document CHEMBL3108694, “Development of novel dual binders as potent, selective, and orally bioavailable tankyrase inhibitors” (J Med Chem, 2013).
pEC50, pIC50: −log10 of the molar value. In brackets after ≈: the same amount, converted by molar mass.

What was measured:
[1] = Inhibition of TNKS in human SW480 cells assessed as degradation of total pool of beta-catenin after 40 to 48 hrs; assay type: cell-based
Summary of the method: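 SW480 cells were seeded at 10 000/well in MEMα with 10% HI FBS, GlutaMAX, pyruvate and 10 mM HEPES. They were treated with a 10-point, 3-fold dilution series at 0.1% final DMSO for 40–48 h at 37 °C, then lysed. Total β-catenin was measured by MSD sandwich immunoassay (polyclonal capture, SULFO-TAG mAb detection).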

[2] = Solubility in fasted state simulated intestinal fluid at pH 6.8; assay type: ADME
[3] = Intrinsic clearance in rat liver microsomes at 1 uM after 30 mins; assay type: ADME; settings: read-out: CLH
Summary of the method: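 Substrate depletion in rat liver microsomes: 0.25 mg protein/mL, 1 mM NADPH and 2 mM MgCl2 in 50 mM potassium phosphate, pH 7.4, prewarmed to 37 °C. Test compound was added to a final 1 μM, and parent loss was measured after 30 min at 37 °C.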

[4] = Half life in CD-1 mouse plasma at 1 uM by LC-MS/MS analysis; assay type: ADME, cell-free
Summary of the method: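 Lithium-heparinized CD-1 mouse plasma was spiked with 1 μM substrate and incubated at 37 °C for 3 h, sampling at 0, 0.167, 1, 2 and 3 h (n = 2). Samples underwent acetonitrile protein precipitation with tolbutamide as internal standard. Analysis was by reversed-phase UPLC-ESI-MS/MS in MRM mode.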

[5] = molecular target: T1, Poly [ADP-ribose] polymerase tankyrase-1 (Homo sapiens, UniProt O95271); test: Inhibition of 6x-His-tagged TNKS1 (unknown origin) after 60 mins
T1 sequence (O95271 whole entry): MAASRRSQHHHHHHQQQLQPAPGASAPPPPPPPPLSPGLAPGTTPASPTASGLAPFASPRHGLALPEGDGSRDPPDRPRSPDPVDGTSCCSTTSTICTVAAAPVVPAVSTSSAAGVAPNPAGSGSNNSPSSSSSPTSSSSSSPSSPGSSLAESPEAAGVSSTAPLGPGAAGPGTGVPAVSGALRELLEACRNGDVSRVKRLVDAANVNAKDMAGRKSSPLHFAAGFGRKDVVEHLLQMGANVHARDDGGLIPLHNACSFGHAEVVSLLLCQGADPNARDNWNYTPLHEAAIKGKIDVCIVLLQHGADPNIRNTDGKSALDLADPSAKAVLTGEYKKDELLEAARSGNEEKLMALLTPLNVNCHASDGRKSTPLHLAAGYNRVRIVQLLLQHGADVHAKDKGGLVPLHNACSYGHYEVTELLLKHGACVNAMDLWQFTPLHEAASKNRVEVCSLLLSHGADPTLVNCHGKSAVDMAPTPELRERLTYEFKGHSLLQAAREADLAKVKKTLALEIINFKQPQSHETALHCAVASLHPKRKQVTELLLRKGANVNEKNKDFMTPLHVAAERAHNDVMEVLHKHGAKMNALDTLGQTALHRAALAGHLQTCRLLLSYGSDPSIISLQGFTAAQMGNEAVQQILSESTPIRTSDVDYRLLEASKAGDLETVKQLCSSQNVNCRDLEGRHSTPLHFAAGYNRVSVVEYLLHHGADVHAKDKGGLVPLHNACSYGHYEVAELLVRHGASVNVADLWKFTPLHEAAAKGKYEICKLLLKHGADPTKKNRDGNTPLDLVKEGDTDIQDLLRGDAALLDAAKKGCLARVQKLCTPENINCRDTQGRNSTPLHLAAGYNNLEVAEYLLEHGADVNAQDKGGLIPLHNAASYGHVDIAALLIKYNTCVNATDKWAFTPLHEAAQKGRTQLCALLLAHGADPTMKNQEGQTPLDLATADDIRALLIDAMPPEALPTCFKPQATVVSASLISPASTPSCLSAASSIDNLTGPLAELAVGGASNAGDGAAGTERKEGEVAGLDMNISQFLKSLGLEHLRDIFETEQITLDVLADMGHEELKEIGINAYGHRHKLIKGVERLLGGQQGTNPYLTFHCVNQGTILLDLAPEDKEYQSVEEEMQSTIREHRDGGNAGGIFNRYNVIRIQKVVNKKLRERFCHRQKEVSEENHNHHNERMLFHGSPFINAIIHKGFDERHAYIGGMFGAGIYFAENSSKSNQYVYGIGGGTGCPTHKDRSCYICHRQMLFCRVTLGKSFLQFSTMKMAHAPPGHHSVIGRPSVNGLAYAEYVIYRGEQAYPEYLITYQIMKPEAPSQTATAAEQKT

[6] = Inhibition of TNKS in human SW480 cells assessed as accumulation of axin-2 into cytoplasmic foci after 24 hrs by Hoechst dye-based assay; settings: SW480, 24 h
[7] = Tmax in CD-1 mouse at 30 mg/kg, po; assay type: ADME, organism-based; parameters: dose 30 mg/kg, route oral; settings: in vivo
Summary of the method: (§1)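 Male CD-1 mice given a single oral dose of 30 mg/kg. Vehicle was 10% Pluronic F68, 30% HPBCD and 60% water, pH adjusted to 10.0 with NaOH for most compounds or to 2.5 with methanesulfonic acid for one. Mean plasma PK parameters were reported.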

[8] = AUC (0 to infinity) in CD-1 mouse at 30 mg/kg, po; assay type: ADME, organism-based; parameters: time infinity, dose 30 mg/kg, route oral; settings: plasma; summary of the method: as §1
[9] = Cmax in CD-1 mouse at 30 mg/kg, po; assay type: ADME, organism-based; parameters: dose 30 mg/kg, route oral; settings: in vivo; summary of the method: as §1
[10] = Inhibition of TNKS in human DLD1 cells expressing APC mutant assessed as inhibition of super-Topflash reporter gene transcription after 40 to 48 hrs by dual-glo luciferase reporter gene assay; assay type: cell-based; settings: DLD-1
Summary of the method: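 DLD-1 cells carried an 8× TCF-driven firefly luciferase and an EF1a-driven Renilla luciferase, and were seeded at 10 000/well in RPMI with 10% FBS without antibiotics. A 10-point, 3-fold dilution series starting at 10 μM was applied for 40–48 h at 37 °C. Firefly and Renilla activities were read with Dual-Glo reagents.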

[11] = Fraction unbound in mouse plasma at 5 uM after 5 hrs by equilibrium dialysis method; assay type: ADME, cell-free
Summary of the method: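 Mouse plasma was spiked to a final 5 μM and equilibrium-dialyzed against plasma water (ultrafiltrate) for 5 h at 37 °C in a CO2 incubator, using a rapid equilibrium dialysis device. Fraction unbound was determined in duplicate.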

| SMILES | pIC50 [1] | microsomal CLint at 1 µM [3] [µL/min/mg] | pIC50 [5] | further results |
| --- | --- | --- | --- | --- |
| N#Cc1cc(O[C@H]2CC[C@H](NC(=O)CCSc3nc4ccccc4c(=O)[nH]3)CC2)ccc1Cl | 7.62 | – | – | – |
| O=C(CCSc1nccc(=O)[nH]1)N[C@H]1CC[C@H](c2nnc(-c3ccccc3)o2)CC1 | 5.67 | < 14 | – | solubility [2]: 53 µg/mL (≈ 125 µM) |
| COc1ccccc1NC(=O)[C@H]1CC[C@H](NC(=O)CCc2nc3ccccc3c(=O)[nH]2)CC1 | 6.52 | – | 7.51 | half-life at 1 µM [4]: > 1000 min |
| O=C(CCc1nc2ccccc2c(=O)[nH]1)Nc1ccc(-c2nnc(-c3ccccc3)o2)cc1 | 6.39 | – | – | pEC50 [6]: 5.61; half-life at 1 µM [4]: 122 min |
| N#Cc1ccc(O[C@H]2CC[C@H](NC(=O)CCSc3nc4ccccc4c(=O)[nH]3)CC2)cc1Cl | 8.09 | – | – | Tmax [7]: 1.58 h; AUC(0-inf) [8]: 100 µM·h; Cmax [9]: 15.1 µM; pIC50 [10]: 8.96; pEC50 [6]: 8.08; fraction unbound at 5 h, 5 µM [11]: 0.002 |
| O=C(CCCSc1nc2ccccc2c(=O)[nH]1)N[C@H]1CC[C@H](c2nnc(-c3ccccc3)o2)CC1 | 7.00 | 159 | – | solubility [2]: 1 µg/mL (≈ 2.04 µM) |
| COc1ccccc1NS(=O)(=O)c1ccc(NC(=O)CCc2nc3ccccc3c(=O)[nH]2)cc1 | – | – | < 4.34 | – |
| N#Cc1cccc(O[C@H]2CC[C@H](NC(=O)CCSc3nc4ccccc4c(=O)[nH]3)CC2)c1 | 7.32 | – | – | – |
| O=C(CSc1nc2ccccc2c(=O)[nH]1)N[C@H]1CC[C@H](c2nnc(-c3ccccc3)o2)CC1 | 7.04 | 20 | – | solubility [2]: 1 µg/mL (≈ 2.17 µM) |
| O=C(CCSc1nc2ccccc2c(=O)[nH]1)N[C@H]1CC[C@H](Oc2ccc(Cl)cc2)CC1 | 7.70 | – | – | – |
| COc1ccccc1NC(=O)c1ccc(NC(=O)CCc2nc3ccccc3c(=O)[nH]2)cc1C | 5.51 | – | 6.68 | half-life at 1 µM [4]: 43 min |
| O=C(CCSc1nc2c(c(=O)[nH]1)CCCC2)N[C@H]1CC[C@H](c2nnc(-c3ccccc3)o2)CC1 | 7.96 | 60 | – | Tmax [7]: 3.23 h; AUC(0-inf) [8]: 5.3 µM·h; Cmax [9]: 3.6 µM; pIC50 [10]: 8.89; pEC50 [6]: 7.85; solubility [2]: 8 µg/mL (≈ 16.7 µM); fraction unbound at 5 h, 5 µM [11]: 0.012 |
| O=C(CCc1nc2ncccc2c(=O)[nH]1)N[C@H]1CC[C@H](c2nnc(-c3ccccc3)o2)CC1 | 5.71 | 24 | – | – |
| COc1cccc(C)c1NC(=O)c1ccc(NC(=O)CCc2nc3ccccc3c(=O)[nH]2)cc1 | – | – | 5.76 | half-life at 1 µM [4]: 270 min |
| O=C(CCc1nc2ccccc2c(=O)[nH]1)Nc1ccc(-c2csc(-c3ccccc3)n2)cc1 | – | – | < 4.34 | – |
| O=C(CCc1nc2ccccc2c(=O)[nH]1)Nc1ccc(-c2nc3ccccc3o2)cc1 | 5.11 | – | 6.07 | – |
